Assay [1] has as its target T1, 5-hydroxytryptamine receptor 1F (Homo sapiens, UniProt P30939).
T1 sequence (P30939 whole entry): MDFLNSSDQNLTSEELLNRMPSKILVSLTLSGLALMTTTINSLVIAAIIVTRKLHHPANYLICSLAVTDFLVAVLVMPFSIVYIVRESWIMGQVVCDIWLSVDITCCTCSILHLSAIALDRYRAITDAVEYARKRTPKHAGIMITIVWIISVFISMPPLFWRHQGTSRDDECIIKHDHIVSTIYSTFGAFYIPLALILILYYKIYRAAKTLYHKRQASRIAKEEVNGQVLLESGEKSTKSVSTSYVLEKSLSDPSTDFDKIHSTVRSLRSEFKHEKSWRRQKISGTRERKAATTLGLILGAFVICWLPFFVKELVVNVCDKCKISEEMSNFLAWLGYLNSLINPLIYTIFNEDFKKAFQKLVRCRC
The assay can be described thus: Binding affinity to human 5HT1F receptor by radioligand binding assay. The method in brief:
(§1)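 In vitro radioligand displacement binding on cell lines expressing the appropriate human serotonin receptor subtype. Affinity is expressed as Ki (nM), each the mean of at least two determinations.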

The target of assay [2] is 5-HT1A/5-HT1F (Homo sapiens) (UniProt P30939+P08908). The assay can be described thus: Selectivity index, ratio of Ki for human 5HT1A receptor to Ki for human 5HT1F receptor. The procedure, abridged: (§2)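 Ratio of the Ki at the 5-HT1A, 5-HT1B or 5-HT1D receptor to the Ki at the 5-HT1F receptor. Each Ki comes from at least two radioligand binding determinations in cell lines expressing the human receptor.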

For assay [3], the target named is 5-HT1B/5-HT1F (Homo sapiens) (UniProt P30939+P28222). The assay can be described thus: Selectivity index, ratio of Ki for human 5HT1B receptor to Ki for human 5HT1F receptor. The method in brief:
as §2

The target of assay [4] is 5-HT1D/5-HT1F (Homo sapiens) (UniProt P30939+P28221). The experiment in a line: Selectivity index, ratio of Ki for human 5HT1D receptor to Ki for human 5HT1F receptor. The procedure, abridged:
as §2

Assay [5] addresses T2, 5-hydroxytryptamine receptor 1A (Homo sapiens) (UniProt P08908).
T2 sequence (whole entry): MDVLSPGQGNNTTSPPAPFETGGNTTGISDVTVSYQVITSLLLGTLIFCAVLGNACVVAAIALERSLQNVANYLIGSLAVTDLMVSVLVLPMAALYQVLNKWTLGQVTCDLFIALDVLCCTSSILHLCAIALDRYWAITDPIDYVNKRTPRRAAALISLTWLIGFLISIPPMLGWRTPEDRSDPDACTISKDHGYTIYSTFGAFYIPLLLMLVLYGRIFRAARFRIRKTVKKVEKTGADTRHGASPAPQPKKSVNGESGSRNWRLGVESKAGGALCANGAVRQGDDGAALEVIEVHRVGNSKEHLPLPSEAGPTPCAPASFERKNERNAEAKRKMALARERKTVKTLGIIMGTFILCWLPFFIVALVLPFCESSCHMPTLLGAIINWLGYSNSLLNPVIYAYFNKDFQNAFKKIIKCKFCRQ
The assay can be described thus: Binding affinity to human 5HT1A receptor by radioligand binding assay. The method in brief: as §1

The target of assay [6] is 5-hydroxytryptamine receptor 1D (Homo sapiens) (UniProt P28221). The experiment in a line: Binding affinity to human 5HT1D receptor by radioligand binding assay. The procedure, abridged:
as §1

The target of assay [7] is T2, 5-hydroxytryptamine receptor 1A (Homo sapiens). The assay can be described thus: Inhibition of radioligand binding to human 5HT1A receptor at 10 uM. The method in brief:
(§3)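 Single-concentration radioligand displacement at 10 µM test compound in cell lines expressing the human 5-HT1A, 5-HT1B or 5-HT1D receptor. Read-out is percent inhibition of radioligand binding.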

The target in assay [8] is 5-hydroxytryptamine receptor 1D (Homo sapiens) (UniProt P28221). The experiment in a line: Inhibition of radioligand binding to human 5HT1D receptor at 10 uM. The method in brief:
as §3

Assay [9] deals with 5-hydroxytryptamine receptor 1B (Homo sapiens) (UniProt P28222). The assay can be described thus: Binding affinity to human 5HT1B receptor by radioligand binding assay. The method in brief: as §1
For assay [10] the target is unchanged. The experiment in a line: Inhibition of radioligand binding to human 5HT1B receptor at 10 uM. The method in brief: as §3
Assay [11] deals with T1, 5-hydroxytryptamine receptor 1F. The assay can be described thus: Agonist activity at human 5HT1F receptor expressed in LM(tk-) cells by [35S]GTPgammaS binding assay. It is filed as functional, cell-based. A general note: GTPγS resists hydrolysis and so accumulates on activated G proteins.
Assay [12] has as its target T3, 5-hydroxytryptamine receptor 1F (Homo sapiens) (UniProt P30939).
T3 sequence (whole entry): T1 sequence (P30939 whole entry)
The experiment in a line: Agonist activity at human 5HT1F receptor expressed in LM(tk-) cells by [35S]GTPgammaS binding assay relative to 5-HT. It is filed as functional, cell-based.

What is called Ki is the dissociation constant of the complex between target and ligand, obtained from inhibition or displacement. A higher Ki goes with weaker binding. The inhibition is the drop in the measured response relative to a control, in per cent. Read a high inhibition as strong suppression. As a reminder, the EC50 is the concentration at which the effect is half-maximal. As usually defined, the Emax is the size of the effect at its maximum, as opposed to the concentration needed.

Molecules are shown by their SMILES. Calls of active or inactive are those of the source. The calls are words filed in the database; no cut-off is given here.

5-hydroxytryptamine receptor 1B (Homo sapiens), sequence (P28222 whole entry): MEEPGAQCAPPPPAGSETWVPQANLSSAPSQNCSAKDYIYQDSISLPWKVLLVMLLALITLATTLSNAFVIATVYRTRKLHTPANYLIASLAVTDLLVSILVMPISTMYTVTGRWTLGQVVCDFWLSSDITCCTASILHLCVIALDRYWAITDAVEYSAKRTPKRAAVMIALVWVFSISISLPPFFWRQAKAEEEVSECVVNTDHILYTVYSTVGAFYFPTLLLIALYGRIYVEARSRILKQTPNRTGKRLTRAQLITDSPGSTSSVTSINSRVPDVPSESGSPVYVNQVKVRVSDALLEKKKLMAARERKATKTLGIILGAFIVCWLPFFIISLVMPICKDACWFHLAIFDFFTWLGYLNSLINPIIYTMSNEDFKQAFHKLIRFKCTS
5-HT1B/5-HT1F (Homo sapiens), sequence (P28222 whole entry, looked up, one chain of several): as the sequence (P28222 whole entry) above
5-hydroxytryptamine receptor 1D (Homo sapiens), sequence (P28221 whole entry): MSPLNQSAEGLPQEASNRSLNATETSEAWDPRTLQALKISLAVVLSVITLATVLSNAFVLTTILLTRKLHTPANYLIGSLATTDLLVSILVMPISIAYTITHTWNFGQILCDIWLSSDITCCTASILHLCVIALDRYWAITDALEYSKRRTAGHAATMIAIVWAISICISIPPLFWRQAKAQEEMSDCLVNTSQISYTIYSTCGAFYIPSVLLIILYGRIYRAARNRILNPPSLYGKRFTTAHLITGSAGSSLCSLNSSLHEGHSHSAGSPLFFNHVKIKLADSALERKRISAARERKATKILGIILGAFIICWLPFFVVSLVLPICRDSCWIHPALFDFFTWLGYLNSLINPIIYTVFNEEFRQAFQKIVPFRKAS
5-HT1D/5-HT1F (Homo sapiens), sequence (P28221 whole entry, looked up, one chain of several): as the sequence (P28221 whole entry) above

Regarding `CN1CCC(C(=O)c2ccnc(NC(=O)c3ccc(F)cc3)c2)CC1`, in [1], the Ki was 2400 nM. Further, the results for the Ratio Ki in assay [2], in [3] and in [4] were 0.7, 2 and 0.5, respectively.
On to `CN1CCC(C(=O)c2cccc(NC(=O)c3ccc(F)cc3)c2O)CC1`, for which affinity in [1] was put at a Ki of 1100 nM. In addition, the result in assay [5] and in assay [6] was inactive. In addition, the inhibition in assay [7] and in [8] was under 50% each time. Further, in assay [3], the Ratio Ki was 2.5.
Consider `CN1CCC(C(=O)c2cc(NC(=O)c3ccc(F)cc3)ccc2F)CC1`, for which the affinity in [1] corresponds to a Ki of 1300 nM. The outcome in assay [5], in assay [9] and in assay [6] was inactive. Moreover, the inhibition in [7], in [10] and in assay [8] was under 50% in each case.
`CN1CCC(C(=O)c2cccc(NC(=O)c3ccc(F)cc3)c2Cl)CC1`: in assay [1], the affinity, expressed as Ki, was 1700 nM. For the same compound, the Ratio Ki was found to be 0.3 in [2], 1.6 in assay [3] and 0.2 in assay [4].
With `CN1CCC(c2c[nH]c3ccc(NC(=O)c4ccc(F)cc4)cc23)CC1`, the Ratio Ki in [2] was 5; in assay [3], 54; in [4] it was 98.
Take `CN1CCC(C(=O)c2cc(NC(=O)c3ccc(F)cc3)ccn2)CC1`: the result in assay [5], in assay [9] and in assay [6] was inactive. Moreover, the inhibition in [7], in assay [10] and in assay [8] was under 50% throughout.
Compound `CN1CCC(C(=O)c2cncc(NC(=O)c3ccc(F)cc3)c2)CC1` displayed a Ki in [1] of 3200 nM. Also, in [9], the result was inactive. The inhibition in [10] is under 50%. In addition, the Ratio Ki in assay [2] came to 1; in assay [4], 0.6.
For `COc1c(NC(=O)c2ccc(F)cc2)cccc1C(=O)C1CCN(C)CC1`, affinity in [1] was put at a Ki of 610 nM. Besides, the Ratio Ki in assay [2] turned out to be 0.5; in assay [3], 4.3; in [4], 3.4.
With `CN1CCC(C(=O)c2cccc(NC(=O)c3ccc(F)cc3)c2F)CC1`, the inhibitory constant (Ki) in assay [1] turned out to be 8.3 nM. The outcome in [5], in assay [9] and in assay [6] was inactive. Moreover, the inhibition in [7], in assay [10] and in [8] was under 50% throughout. For the same compound, in assay [11], the half-maximal effective concentration (EC50) turned out to be 55 nM. The compound further had an Emax in assay [12] of 85%.
For `CN1CCC(C(=O)c2cc(F)cc(NC(=O)c3ccc(F)cc3)c2)CC1`, in assay [1], the Ki was determined as 41 nM. Besides, the result in [9] and in [6] was inactive. For the same compound, the inhibition in [10] and in assay [8] was under 50% throughout. For the same compound, in assay [2], the Ratio Ki is 22.
Turning to `CN1CCC(C(=O)c2cccc(NC(=O)c3ccc(F)cc3)c2)CC1`, the Ki in [1] amounted to 5.1 nM. In [9], the outcome was inactive. This compound also showed an inhibition in [10] of under 50%. The values for the Ratio Ki in assay [2] and in assay [4] were 170 and 730, respectively. In [11], the concentration giving a half-maximal response (EC50) amounted to 87 nM. Moreover, in assay [12], the maximal effect (Emax) came out at 79%.
For `CN1CCC(C(=O)c2cccc(NC(=O)c3ccc(F)cc3)n2)CC1`, in [1], the Ki stood at 9.5 nM. Moreover, in [9], the outcome was inactive. The inhibition in [10] is under 50%. The Ratio Ki in assay [2] was 91; in assay [4], 110. Further, in [11], the 50% effective concentration (EC50) came out at 110 nM. In assay [12], this compound yielded an Emax of 90%.
In [1], `Cc1c(NC(=O)c2ccc(F)cc2)cccc1C(=O)C1CCN(C)CC1` had an inhibition constant (Ki) of 870 nM. Besides, the outcome in assay [5], in assay [9] and in assay [6] was inactive. Also, the inhibition in assay [7], in assay [10] and in assay [8] was under 50% throughout.
In assay [1], `CN1CCC(C(=O)c2ccc(F)c(NC(=O)c3ccc(F)cc3)c2)CC1` registered a Ki of 530 nM. For the same compound, the result in assay [9] and in [6] was inactive. Besides, the inhibition in assay [10] and in [8] was under 50% throughout. Further, the Ratio Ki in assay [2] came to 2.
